# ChEMBL document CHEMBL4699485, “Discovery and Development of SPR519 as a Potent, Selective, and Orally Bioavailable Inhibitor of PI3Kα and mTOR Kinases for the Treatment of Solid Tumors” (J Med Chem, 2020)
# Active and inactive are the calls of the source. No cut-off for these calls is given here.
# Assays:
# [1] = AUC in Swiss mouse at 10 mg/kg, po via gavage by LC-MS/MS analysis; format: ADME, organism-based; set-up: dose 10 mg/kg; conditions: in vivo
# How it was run: (§1)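 Female Swiss mice (n=3/group), fasted overnight, given single oral gavage dose in 0.5% CMC/0.5% Tween 80 (10 mL/kg) at 1, 3 or 10 mg/kg. Serial blood sampling at 0.16–8 h into heparinized tubes. Plasma extracted with acetonitrile containing verapamil internal standard and quantified by LC-MS/MS. Cmax, Tmax, AUC and t1/2 derived from the concentration–time profile.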
# [2] = Elimination half life in Swiss mouse at 10 mg/kg, po via gavage by LC-MS/MS analysis; format: ADME, organism-based; conditions: in vivo, read-out: beta t1/2 (converted); how it was run: as §1
# [3] = molecular target: Dual specificity mitogen-activated protein kinase kinase 1 (Homo sapiens) (UniProt Q02750); experiment: Inhibition of human MEK1 at 1 uM using fluorescently labeled peptide substrate measured after 3 hrs by microfluidic mobility shift assay relative to control
# How it was run: (§2)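 Single-concentration screen at 1 µM in duplicate, 1% final DMSO. Kinase (typically 1 nM), fluorescently labeled peptide substrate (typically 1 µM), ATP at Km and Mg²⁺ incubated about 3 h at 25 °C, then EDTA-quenched. Substrate and phosphorylated product separated by microfluidic electrophoresis and quantified by fluorescence.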
# [4] = AUC in Swiss mouse at 1 mg/kg, po via gavage by LC-MS/MS analysis; format: ADME, organism-based; set-up: dose 1 mg/kg; conditions: in vivo; how it was run: as §1
# SK-OV-3 [5] = experiment: Antitumor activity against human SK-OV-3 cells xenografted in CD1 nude mouse assessed as tumor growth inhibition at 2.5 mg/kg, po administered once daily for 27 days and measured on day 3; format: functional, organism-based; conditions: time 27.0 day
# How it was run: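 Female CD1 nude mice bearing subcutaneous SK-OV-3 xenografts, randomized at average tumor size 120–130 mm³, five per group. Given oral doses of 2.5, 5 or 10 mg/kg once daily for 27 days alongside a vehicle control. Tumor volume from caliper length and width as (width² × length)/2, tracked every third day. Two-way ANOVA with Dunnett's test, n=5.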
# [6] = molecular target: Phosphatidylinositol 4,5-bisphosphate 3-kinase catalytic subunit beta isoform (Homo sapiens) (UniProt P42338); experiment: Inhibition of human PI3kbeta at 1 uM using fluorescently labeled peptide substrate measured after 3 hrs by microfluidic mobility shift assay relative to control; how it was run: as §2
# [7] = molecular target: Serine/threonine-protein kinase mTOR (Homo sapiens, UniProt P42345); experiment: Inhibition of recombinant human GST-tagged mTOR catalytic domain (1360 to 2549 residues) expressed in baculovirus expression system using GFP-4E-BP1 as substrate preincubated for 15 mins followed by substrate addition and measured after 60 mins by TR-FRET assay
# How it was run: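 Recombinant mTOR (FRAP1) was preincubated 15 min with serially diluted compound (10 µM–0.0005 µM, DMSO) in kinase buffer, 10 µL reaction. GFP-4E-BP1 (400 nM final) and ATP (8 µM final) were added and the reaction ran 1 h at RT. Quench buffer with Tb-anti-p4E-BP1 (pThr46) was added for 1 h at RT. TR-FRET 520/486 nm ratio was fitted by four-parameter sigmoidal regression.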
# [8] = Elimination half life in Swiss mouse at 3 mg/kg, po via gavage by LC-MS/MS analysis; format: ADME, organism-based; conditions: in vivo, read-out: beta t1/2 (converted); how it was run: as §1
# [9] = molecular target: Protein kinase C zeta type (Homo sapiens) (UniProt Q05513); experiment: Inhibition of human PRKCZ at 1 uM using fluorescently labeled peptide substrate measured after 3 hrs by microfluidic mobility shift assay relative to control; how it was run: as §2
# [10] = Cmax in Swiss mouse at 1 mg/kg, po via gavage by LC-MS/MS analysis; format: ADME, organism-based; set-up: route oral, dose 1 mg/kg; conditions: in vivo; how it was run: as §1
# A2780 = experiment: Antiproliferative activity against human A2780 cells after 48 hrs by MTT assay; format: functional, cell-based; conditions: A2780, 48 h
# How it was run: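 A2780 cells grown in DMEM with 10% FBS, L-glutamine and antibiotics, seeded at 10000 cells/well and allowed to adhere overnight. Treated 48 h across 20 µM–0.001 µM. MTT (5 mg/mL in PBS) added for 4 h, formazan dissolved in DMSO, absorbance read at 550 nm. % inhibition fit to a four-parameter log inhibitor vs response curve.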
# Cytochrome P450 2C19 = Cytochrome P450 2C19 (Homo sapiens, UniProt P33261); experiment: Inhibition of CYP2C19 in human liver microsomes using isoform-specific probe substrates preincubated for 5 mins followed by NADPH addition by LC-MS/MS analysis; format: ADME
# How it was run: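 Human liver microsomes premixed with buffer and a CYP-specific FDA-recommended probe substrate, then spiked with inhibitor, in duplicate. After 5 min preincubation at 37 °C, reaction started with NADPH and run at 37 °C for a set time, then quenched. Metabolite formation quantified by HPLC/LC-MS/MS to derive the concentration giving 50% inhibition.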
# PC-3 = experiment: Antiproliferative activity against human PC-3 cells after 48 hrs by MTT assay; format: functional, cell-based; conditions: PC-3, 48 h
# How it was run: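 PC3 cells grown in RPMI 1640 with 10% FBS and 1% penicillin/streptomycin at 37 °C, 5% CO2, seeded at 10000 cells/well. Treated 48 h across 20 µM–0.001 µM. MTT (5 mg/mL in PBS) added for 4 h, then DMSO solubilization and absorbance at 550 nm. Four-parameter nonlinear fit of % inhibition.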
# [11] = Toxicity in Swiss mouse assessed as discoloration of brain at 30 mg/kg, po administered twice daily via gavage for 5 days and measured post last dose; format: organism-based; conditions: in vivo, 120 h, time 5 day
# How it was run: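 Female Swiss mice (3 treated, 2 controls) were gavaged twice daily for 5 days, with compound in 0.5% CMC and Tween 80. After the last dosing the animals were sacrificed. Liver, kidney, lung, uterus and brain were excised and inspected visually for morphology and color change.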
# [12] = molecular target: High affinity nerve growth factor receptor (Homo sapiens) (UniProt P04629); experiment: Inhibition of human TRKA at 1 uM using fluorescently labeled peptide substrate measured after 3 hrs by microfluidic mobility shift assay relative to control; how it was run: as §2
# [13] = molecular target: RAC-gamma serine/threonine-protein kinase (Homo sapiens) (UniProt Q9Y243); experiment: Inhibition of human AKT3 at 1 uM using fluorescently labeled peptide substrate measured after 3 hrs by microfluidic mobility shift assay relative to control; how it was run: as §2
# [14] = Drug level in Swiss mouse lung at 30 mg/kg, po administered twice daily via gavage for 5 days and measured post last dose by LC-MS/MS analysis; format: ADME, organism-based; conditions: time 5 day, read-out: Drug uptake
# How it was run: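 Female Swiss mice (n=3) given 30 mg/kg in 0.5% CMC/Tween 80 by oral gavage twice daily for 5 days, with two vehicle controls. After sacrifice, liver, kidney, lung, uterus and brain were collected, homogenized in water and solvent-extracted. Drug concentration (ng/g) measured by LC-MS/MS.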
# [15] = molecular target: 3-phosphoinositide-dependent protein kinase 1 (Homo sapiens) (UniProt O15530); experiment: Inhibition of human PDK1 at 1 uM using fluorescently labeled peptide substrate measured after 3 hrs by microfluidic mobility shift assay relative to control
# SK-OV-3 [16] = experiment: Antiproliferative activity against human SK-OV-3 cells after 48 hrs by MTT assay; format: functional, cell-based; conditions: SK-OV-3, 48 h
# How it was run: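 SK-OV-3 cells grown in McCoy's 5a with 10% FBS, 100 U/mL penicillin and 100 µg/mL streptomycin at 37 °C, 5% CO2, seeded at 10000 cells/well. Treated 48 h across 20 µM–0.001 µM. MTT (5 mg/mL in PBS) added for 4 h, DMSO solubilization, absorbance read at 550 nm. Four-parameter curve fit of % inhibition.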
# Sequence of Protein kinase C zeta type (Homo sapiens) (Q05513 whole entry): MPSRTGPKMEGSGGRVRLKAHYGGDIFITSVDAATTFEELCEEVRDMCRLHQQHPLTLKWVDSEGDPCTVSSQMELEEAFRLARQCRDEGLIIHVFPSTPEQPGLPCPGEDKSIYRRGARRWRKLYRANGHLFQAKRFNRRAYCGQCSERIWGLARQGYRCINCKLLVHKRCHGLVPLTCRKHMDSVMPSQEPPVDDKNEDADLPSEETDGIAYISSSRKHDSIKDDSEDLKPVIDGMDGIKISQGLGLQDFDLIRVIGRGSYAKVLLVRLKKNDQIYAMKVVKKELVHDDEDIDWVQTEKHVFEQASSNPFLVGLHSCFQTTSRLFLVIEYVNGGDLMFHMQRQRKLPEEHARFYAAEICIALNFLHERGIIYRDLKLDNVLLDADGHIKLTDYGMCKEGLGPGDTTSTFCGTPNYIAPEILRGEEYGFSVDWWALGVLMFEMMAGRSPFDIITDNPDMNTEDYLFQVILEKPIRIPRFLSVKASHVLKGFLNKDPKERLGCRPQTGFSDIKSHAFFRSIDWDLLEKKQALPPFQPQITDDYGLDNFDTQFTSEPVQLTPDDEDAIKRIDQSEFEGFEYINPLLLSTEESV
# Sequence of High affinity nerve growth factor receptor (Homo sapiens) (P04629 33-796 limits assumed): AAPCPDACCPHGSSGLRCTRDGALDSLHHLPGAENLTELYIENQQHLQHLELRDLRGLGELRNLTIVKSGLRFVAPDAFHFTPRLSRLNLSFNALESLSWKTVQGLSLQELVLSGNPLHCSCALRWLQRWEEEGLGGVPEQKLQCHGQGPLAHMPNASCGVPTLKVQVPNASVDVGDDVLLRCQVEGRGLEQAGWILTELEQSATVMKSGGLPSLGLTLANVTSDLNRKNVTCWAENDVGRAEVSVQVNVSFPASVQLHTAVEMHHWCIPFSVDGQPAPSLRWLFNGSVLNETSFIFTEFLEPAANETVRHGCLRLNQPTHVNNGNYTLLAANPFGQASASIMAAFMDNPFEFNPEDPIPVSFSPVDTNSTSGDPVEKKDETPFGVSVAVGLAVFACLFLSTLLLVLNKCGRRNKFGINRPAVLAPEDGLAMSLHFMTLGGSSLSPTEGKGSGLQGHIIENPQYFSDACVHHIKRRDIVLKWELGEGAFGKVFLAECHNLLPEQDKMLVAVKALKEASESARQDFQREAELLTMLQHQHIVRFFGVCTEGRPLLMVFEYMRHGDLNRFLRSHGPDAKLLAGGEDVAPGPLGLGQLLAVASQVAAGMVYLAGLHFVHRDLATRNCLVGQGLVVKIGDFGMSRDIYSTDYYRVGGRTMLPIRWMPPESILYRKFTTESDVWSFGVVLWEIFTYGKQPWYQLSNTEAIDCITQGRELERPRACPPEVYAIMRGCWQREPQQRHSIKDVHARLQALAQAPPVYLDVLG
# Sequence of 3-phosphoinositide-dependent protein kinase 1 (Homo sapiens) (O15530 whole entry, looked up): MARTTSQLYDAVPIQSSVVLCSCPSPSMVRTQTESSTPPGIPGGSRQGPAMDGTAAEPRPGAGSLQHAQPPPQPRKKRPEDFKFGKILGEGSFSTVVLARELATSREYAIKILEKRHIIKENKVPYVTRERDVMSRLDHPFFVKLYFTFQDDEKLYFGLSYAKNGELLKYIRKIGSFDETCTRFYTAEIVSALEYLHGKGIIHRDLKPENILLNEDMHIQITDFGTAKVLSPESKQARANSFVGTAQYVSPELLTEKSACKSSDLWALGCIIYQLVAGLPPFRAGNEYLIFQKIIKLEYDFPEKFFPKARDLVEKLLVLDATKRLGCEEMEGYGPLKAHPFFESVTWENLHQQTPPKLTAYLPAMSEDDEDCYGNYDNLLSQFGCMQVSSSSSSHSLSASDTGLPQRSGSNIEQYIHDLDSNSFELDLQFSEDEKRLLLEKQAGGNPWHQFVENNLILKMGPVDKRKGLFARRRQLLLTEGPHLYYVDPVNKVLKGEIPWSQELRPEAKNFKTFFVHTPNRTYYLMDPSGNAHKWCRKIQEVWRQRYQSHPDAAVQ
# Sequence of Dual specificity mitogen-activated protein kinase kinase 1 (Homo sapiens) (Q02750 whole entry): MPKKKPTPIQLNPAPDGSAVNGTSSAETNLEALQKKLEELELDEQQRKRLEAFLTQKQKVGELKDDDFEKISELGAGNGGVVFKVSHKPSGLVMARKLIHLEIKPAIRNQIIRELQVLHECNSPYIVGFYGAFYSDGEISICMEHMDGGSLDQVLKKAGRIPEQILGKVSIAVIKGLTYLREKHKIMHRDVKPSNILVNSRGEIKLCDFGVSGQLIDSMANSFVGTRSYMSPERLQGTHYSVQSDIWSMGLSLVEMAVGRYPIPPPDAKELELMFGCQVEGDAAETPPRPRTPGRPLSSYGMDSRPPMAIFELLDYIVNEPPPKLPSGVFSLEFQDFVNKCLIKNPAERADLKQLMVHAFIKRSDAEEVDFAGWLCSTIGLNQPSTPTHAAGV
# Sequence of RAC-gamma serine/threonine-protein kinase (Homo sapiens) (Q9Y243 whole entry): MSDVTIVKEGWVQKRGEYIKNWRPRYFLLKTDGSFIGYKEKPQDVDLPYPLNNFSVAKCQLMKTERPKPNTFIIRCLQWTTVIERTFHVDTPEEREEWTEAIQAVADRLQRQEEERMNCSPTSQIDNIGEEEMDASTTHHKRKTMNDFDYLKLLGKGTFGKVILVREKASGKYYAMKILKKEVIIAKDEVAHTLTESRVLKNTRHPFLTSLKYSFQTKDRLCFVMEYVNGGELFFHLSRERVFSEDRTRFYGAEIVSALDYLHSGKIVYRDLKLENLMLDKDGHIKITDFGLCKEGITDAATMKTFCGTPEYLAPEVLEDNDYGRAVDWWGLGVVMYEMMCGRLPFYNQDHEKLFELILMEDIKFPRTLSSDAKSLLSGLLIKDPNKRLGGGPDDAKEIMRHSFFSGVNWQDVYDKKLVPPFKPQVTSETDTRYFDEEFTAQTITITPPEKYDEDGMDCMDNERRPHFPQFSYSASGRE
# Sequence of Cytochrome P450 2C19 (P33261 whole entry, canonical isoform): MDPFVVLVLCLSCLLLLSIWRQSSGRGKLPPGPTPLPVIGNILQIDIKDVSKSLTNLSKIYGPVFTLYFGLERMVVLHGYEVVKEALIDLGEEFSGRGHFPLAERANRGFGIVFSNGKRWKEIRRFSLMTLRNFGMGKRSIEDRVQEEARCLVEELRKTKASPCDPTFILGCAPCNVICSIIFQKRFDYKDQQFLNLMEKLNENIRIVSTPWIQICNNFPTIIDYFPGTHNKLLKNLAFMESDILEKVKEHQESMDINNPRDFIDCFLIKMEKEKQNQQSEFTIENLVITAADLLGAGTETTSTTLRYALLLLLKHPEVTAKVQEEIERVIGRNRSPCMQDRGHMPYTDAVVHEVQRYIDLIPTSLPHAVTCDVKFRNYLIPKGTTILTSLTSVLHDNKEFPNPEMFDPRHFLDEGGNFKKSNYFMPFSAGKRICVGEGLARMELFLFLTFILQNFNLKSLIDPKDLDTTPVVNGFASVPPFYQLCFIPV
# Sequence of Phosphatidylinositol 4,5-bisphosphate 3-kinase catalytic subunit beta isoform (Homo sapiens) (P42338 whole entry, looked up, the tested form may be a part, canonical isoform): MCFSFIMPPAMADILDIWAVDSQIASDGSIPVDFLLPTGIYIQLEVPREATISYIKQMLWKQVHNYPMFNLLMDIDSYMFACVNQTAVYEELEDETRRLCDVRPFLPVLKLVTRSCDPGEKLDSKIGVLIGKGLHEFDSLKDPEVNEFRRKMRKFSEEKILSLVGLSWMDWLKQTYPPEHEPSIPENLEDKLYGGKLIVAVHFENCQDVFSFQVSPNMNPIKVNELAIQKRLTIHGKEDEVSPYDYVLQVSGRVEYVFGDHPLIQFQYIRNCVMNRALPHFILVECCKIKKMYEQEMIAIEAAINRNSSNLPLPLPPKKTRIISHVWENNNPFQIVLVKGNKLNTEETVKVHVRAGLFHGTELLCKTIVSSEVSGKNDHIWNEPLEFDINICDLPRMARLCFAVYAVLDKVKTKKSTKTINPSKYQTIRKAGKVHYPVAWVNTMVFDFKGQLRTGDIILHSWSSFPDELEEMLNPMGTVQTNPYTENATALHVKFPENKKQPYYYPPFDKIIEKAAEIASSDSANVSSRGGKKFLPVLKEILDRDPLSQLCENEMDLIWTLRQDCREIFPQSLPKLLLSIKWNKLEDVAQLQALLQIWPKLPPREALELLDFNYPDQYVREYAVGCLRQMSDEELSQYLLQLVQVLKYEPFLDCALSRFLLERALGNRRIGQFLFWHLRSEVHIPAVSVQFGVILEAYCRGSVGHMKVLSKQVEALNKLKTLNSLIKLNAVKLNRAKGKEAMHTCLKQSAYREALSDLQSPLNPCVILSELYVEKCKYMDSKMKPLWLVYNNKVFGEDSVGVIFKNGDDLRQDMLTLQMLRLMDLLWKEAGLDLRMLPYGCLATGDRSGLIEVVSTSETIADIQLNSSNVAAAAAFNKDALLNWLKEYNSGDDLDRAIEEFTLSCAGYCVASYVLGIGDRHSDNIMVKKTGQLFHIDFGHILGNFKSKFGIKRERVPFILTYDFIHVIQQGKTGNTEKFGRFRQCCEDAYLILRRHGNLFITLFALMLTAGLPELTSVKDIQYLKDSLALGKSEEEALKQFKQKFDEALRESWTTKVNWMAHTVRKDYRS
compound,measurement,setting,value
CN(C)C(=O)c1ccc(Oc2nc(-c3cnc(N)s3)nc(N3CCOCC3)n2)cc1,AUC,[1],76.4 µM·h
same,half-life,[2],2.52 h
same,inhibition,[3],0%
same,AUC,[4],26.9 µM·h
same,TGI,SK-OV-3 [5],Active
same,inhibition,[6],42%
same,IC50,[7],10 nM
same,half-life,[8],2.7 h
same,inhibition,[9],0%
same,Cmax,[10],5.01 µM
same,IC50,A2780,230 nM
same,IC50,Cytochrome P450 2C19,> 10000 nM
same,EC50,PC-3,480 nM
same,Activity,[11],Non-Toxic
same,inhibition,[12],3%
same,inhibition,[13],-1%
same,concentration at 120 h,[14],50 ng/g
same,inhibition,[15],-1%
same,EC50,SK-OV-3 [16],500 nM
